Reference: ChEMBL document CHEMBL5154815, “A Series of Substituted Bis-Aminotriazines Are Activators of the Natriuretic Peptide Receptor C” (J Med Chem, 2022)
Active and inactive are the calls of the source. The calls are words filed in the database; no cut-off is given here.

Assays:
[1] = target: T1, Atrial natriuretic peptide receptor 2 (Homo sapiens) (UniProt P20594); assay: Agonist activity at NPRB in human HeLa cells assessed as increased cGMP formation at 1 uM incubated for 30 mins in presence of IBMX by ELISA; assay type: cell-based; conditions: filed as agonist
T1 sequence (whole entry): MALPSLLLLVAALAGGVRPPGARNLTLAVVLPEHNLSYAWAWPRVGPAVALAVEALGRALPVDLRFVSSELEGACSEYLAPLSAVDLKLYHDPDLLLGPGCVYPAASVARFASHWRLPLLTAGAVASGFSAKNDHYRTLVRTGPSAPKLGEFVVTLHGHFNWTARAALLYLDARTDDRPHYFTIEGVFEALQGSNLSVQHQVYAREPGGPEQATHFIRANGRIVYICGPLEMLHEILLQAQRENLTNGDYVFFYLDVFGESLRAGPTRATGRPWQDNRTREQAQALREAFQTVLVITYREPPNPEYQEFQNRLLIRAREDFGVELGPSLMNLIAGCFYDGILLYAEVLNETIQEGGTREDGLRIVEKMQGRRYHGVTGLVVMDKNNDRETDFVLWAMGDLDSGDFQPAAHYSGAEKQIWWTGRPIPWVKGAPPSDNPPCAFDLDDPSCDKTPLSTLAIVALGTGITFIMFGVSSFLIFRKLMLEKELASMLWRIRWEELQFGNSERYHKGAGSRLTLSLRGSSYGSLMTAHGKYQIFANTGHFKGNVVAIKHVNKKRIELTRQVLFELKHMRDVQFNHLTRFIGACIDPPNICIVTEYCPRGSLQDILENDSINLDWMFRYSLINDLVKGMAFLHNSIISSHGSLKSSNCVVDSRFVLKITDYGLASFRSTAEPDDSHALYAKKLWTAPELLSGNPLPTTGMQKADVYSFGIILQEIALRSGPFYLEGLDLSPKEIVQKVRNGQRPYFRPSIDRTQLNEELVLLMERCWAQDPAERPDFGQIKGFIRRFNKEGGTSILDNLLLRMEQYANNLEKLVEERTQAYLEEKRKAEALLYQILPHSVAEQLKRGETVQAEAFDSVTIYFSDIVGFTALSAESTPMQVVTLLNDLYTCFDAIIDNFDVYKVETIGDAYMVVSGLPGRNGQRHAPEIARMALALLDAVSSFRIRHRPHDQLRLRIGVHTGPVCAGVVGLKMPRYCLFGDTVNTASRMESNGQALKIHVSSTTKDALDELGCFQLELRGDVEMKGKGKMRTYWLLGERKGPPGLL
How it was run: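 HeLa cells grown in high-glucose DMEM with 10% heat-inactivated bovine serum, penicillin and streptomycin at 5% CO2. Medium was changed on the assay day, then cells equilibrated 4 h. ANP, CNP and cANF4–23 (1 μM) or test compounds (10 μM) were added with IBMX (1 mM) for 30 min. Lysis used 1% Triton-X/0.1 M HCl. Supernatant cGMP was read by ELISA and normalized to BCA protein; points are independent biological replicates.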

[2] = Stability of compound in pooled human plasma assessed as half life measured upto 120 mins by LC/MS/MS analysis; conditions: 2 h
[3] = target: T2, Atrial natriuretic peptide receptor 3 (Homo sapiens, UniProt P17342); assay: Binding affinity to CM5 sensor chip immobilized human NPR-C (27 to 541 residues) assessed as dissociation constant by surface plasmon resonance analysis
T2 sequence (P17342 whole entry): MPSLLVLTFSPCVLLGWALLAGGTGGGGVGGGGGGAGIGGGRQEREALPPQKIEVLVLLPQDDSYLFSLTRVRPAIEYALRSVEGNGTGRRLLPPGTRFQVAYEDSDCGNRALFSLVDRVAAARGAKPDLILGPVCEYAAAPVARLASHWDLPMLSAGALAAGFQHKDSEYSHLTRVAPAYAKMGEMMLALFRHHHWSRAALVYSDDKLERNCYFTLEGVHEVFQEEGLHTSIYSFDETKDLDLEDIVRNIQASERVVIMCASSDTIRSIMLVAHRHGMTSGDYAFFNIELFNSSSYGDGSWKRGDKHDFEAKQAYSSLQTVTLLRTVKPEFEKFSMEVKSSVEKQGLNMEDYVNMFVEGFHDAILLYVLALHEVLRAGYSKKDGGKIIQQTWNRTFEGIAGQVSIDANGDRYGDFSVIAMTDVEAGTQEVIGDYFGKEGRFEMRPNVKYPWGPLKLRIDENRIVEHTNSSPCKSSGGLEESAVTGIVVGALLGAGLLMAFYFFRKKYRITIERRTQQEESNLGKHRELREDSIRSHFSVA

[4] = rat, hepatocytes, 20 min, 1 µM
[5] = target: T3, Atrial natriuretic peptide receptor 3 (Rattus norvegicus, UniProt P41740); assay: Agonist activity at NPRC in rat aorta assessed as vasorelaxation by Organ bath assay; assay type: tissue-based
T3 sequence (P41740 whole entry): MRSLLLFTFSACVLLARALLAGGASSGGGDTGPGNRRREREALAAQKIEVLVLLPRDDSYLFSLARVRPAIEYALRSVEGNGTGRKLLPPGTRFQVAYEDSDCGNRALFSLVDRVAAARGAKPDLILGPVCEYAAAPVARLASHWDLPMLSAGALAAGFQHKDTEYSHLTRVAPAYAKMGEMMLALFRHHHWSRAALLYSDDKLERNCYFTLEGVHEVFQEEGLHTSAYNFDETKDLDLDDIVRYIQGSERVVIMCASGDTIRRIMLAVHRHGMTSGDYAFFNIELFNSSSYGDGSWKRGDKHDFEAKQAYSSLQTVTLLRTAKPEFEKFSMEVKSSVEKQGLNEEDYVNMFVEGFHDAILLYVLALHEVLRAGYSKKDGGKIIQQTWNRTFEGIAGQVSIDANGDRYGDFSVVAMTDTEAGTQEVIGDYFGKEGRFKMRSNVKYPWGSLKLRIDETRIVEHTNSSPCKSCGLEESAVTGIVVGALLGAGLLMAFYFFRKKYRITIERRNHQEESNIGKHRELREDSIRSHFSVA

Cytochrome P450 2C8 = target: T4, Cytochrome P450 2C8 (Homo sapiens, UniProt P10632); assay: Inhibition of CYP2C8 in human liver microsomes using amodiaquine as a substrate preincubated for 10 mins followed by NADPH addition and measured after 10 mins by LC/MS/MS analysis
T4 sequence (P10632 whole entry): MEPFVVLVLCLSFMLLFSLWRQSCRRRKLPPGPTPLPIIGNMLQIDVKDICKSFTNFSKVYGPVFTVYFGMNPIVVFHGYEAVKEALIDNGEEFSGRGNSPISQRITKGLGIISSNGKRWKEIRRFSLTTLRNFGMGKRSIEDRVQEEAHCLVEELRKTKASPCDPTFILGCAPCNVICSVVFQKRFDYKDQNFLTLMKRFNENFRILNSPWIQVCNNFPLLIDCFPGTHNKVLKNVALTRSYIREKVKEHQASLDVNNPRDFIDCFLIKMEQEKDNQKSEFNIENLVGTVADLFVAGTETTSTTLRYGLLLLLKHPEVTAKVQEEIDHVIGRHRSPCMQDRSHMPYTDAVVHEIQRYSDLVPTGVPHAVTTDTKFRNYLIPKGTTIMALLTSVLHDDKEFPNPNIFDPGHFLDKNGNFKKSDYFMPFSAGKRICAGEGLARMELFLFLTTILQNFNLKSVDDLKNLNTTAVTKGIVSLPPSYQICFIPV

Cytochrome P450 2C19 = Cytochrome P450 2C19 (Homo sapiens, UniProt P33261); assay: Inhibition of CYP2C19 in human liver microsomes using S-mephenytoin as substrate preincubated for 10 mins followed by NADPH addition and measured after 20 mins by LC/MS/MS analysis
Sequence of Cytochrome P450 2C19 (P33261 whole entry): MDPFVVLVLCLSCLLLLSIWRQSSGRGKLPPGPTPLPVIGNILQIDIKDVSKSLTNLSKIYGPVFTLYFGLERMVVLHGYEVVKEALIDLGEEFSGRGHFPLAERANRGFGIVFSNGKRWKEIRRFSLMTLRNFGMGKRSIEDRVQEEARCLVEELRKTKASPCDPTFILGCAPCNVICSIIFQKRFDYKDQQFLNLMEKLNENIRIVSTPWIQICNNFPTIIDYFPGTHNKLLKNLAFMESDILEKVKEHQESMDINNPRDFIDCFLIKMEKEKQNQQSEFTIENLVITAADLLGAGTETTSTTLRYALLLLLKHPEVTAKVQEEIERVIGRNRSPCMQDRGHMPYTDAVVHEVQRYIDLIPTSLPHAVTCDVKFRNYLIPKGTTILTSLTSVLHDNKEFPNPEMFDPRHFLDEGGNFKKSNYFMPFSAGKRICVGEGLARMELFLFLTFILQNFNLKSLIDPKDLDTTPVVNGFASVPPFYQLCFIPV

[6] = Stability in Sprague-Dawley rat hepatocytes assessed as clearance per […] at 1 uM after 20 mins by LC-MS/MS analysis; assay type: ADME, cell-based, Hepatocyte
[7] = Permeability of the compound in PBS at pH 7.4 incubated for 5 hrs by LC/MS based PAMPA assay; conditions: pH 7.4, 5 h
[8] = target: T3, Atrial natriuretic peptide receptor 3; assay: Agonist activity at NPRC in rat small mesenteric arteries assessed as vasorelaxation by Organ bath assay; assay type: tissue-based, Artery
Cytochrome P450 2C9 = Cytochrome P450 2C9 (Homo sapiens, UniProt P11712); assay: Inhibition of CYP2C9 in human liver microsomes using diclofenac as substrate preincubated for 10 mins followed by NADPH addition and measured after 10 mins by LC/MS/MS analysis
Sequence of Cytochrome P450 2C9 (P11712 whole entry): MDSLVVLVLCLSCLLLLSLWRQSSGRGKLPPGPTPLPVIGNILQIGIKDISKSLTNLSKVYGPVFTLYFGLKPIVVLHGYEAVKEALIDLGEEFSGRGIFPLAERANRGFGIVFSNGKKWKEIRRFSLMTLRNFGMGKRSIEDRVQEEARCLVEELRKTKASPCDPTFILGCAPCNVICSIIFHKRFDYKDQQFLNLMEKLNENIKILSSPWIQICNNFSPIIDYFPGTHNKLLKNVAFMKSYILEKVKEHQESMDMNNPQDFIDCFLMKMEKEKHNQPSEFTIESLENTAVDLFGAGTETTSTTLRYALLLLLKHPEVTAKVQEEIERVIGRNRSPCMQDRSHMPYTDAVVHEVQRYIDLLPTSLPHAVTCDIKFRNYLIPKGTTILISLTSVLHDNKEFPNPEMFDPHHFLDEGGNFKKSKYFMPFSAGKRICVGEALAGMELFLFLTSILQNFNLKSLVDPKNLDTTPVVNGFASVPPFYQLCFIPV

[9] = Solubility of compound in PBS at 10 mM after 3 hrs by UV analysis; conditions: buffer, 10000 µM
[10] = Protein binding in human plasma by equilibrium dialysis assay
Cytochrome P450 3A4 [11] = target: T5, Cytochrome P450 3A4 (Homo sapiens, UniProt P08684); assay: Inhibition of CYP3A4 in human liver microsomes using testosterone as a substrate preincubated for 10 mins followed by NADPH addition and measured after 10 mins by LC/MS/MS analysis
T5 sequence (P08684 whole entry): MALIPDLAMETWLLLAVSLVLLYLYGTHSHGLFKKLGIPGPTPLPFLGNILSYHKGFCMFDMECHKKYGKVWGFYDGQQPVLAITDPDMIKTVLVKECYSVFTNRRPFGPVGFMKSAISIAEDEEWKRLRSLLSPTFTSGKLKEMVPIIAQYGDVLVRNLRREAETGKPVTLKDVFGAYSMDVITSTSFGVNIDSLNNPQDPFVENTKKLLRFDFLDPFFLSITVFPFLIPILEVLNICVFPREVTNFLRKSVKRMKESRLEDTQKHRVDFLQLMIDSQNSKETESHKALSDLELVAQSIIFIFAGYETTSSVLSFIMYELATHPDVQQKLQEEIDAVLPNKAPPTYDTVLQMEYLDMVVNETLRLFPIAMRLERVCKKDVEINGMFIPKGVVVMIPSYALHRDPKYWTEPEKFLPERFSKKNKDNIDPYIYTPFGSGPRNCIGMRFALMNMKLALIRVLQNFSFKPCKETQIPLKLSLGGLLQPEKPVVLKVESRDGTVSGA

Cytochrome P450 3A4 [12] = target: T5, Cytochrome P450 3A4; assay: Inhibition of CYP3A4 in human liver microsomes using midazolam as a substrate preincubated for 10 mins followed by NADPH addition and measured after 20 mins by LC/MS/MS analysis
Cytochrome P450 1A2 = target: T6, Cytochrome P450 1A2 (Homo sapiens, UniProt P05177); assay: Inhibition of CYP1A2 in human liver microsomes using phenacetin as substrate preincubated for 10 mins followed by NADPH addition and measured after 10 mins by LC/MS/MS analysis
T6 sequence (P05177 whole entry): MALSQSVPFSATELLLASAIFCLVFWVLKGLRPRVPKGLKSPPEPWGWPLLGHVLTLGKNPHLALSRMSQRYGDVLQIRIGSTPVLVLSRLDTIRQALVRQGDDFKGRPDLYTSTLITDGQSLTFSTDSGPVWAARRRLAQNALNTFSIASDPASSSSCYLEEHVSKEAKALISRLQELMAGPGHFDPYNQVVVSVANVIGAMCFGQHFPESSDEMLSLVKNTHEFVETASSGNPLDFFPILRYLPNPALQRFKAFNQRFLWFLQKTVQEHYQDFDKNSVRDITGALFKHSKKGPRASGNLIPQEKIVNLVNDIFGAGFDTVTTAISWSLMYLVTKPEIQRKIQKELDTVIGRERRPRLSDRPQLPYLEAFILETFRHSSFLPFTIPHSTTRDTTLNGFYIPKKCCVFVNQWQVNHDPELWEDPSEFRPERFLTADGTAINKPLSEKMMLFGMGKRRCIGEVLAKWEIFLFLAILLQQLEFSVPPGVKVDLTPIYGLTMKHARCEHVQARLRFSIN

Q: With `CC[C@H](C)[C@@H]1NC(=O)[C@H](CCCNC(=N)N)NC(=O)[C@H](CC(=O)O)NC(=O)[C@H](CCSC)NC(=O)[C@H](CCCNC(=N)N)NC(=O)CNC(=O)CNC(=O)[C@H](Cc2ccccc2)NC(=O)[C@@H](NC(=O)[C@H](CO)NC(=O)[C@H](CO)NC(=O)[C@H](CCCNC(=N)N)NC(=O)[C@H](CCCNC(=N)N)NC(=O)[C@H](CC(C)C)NC(=O)[C@@H](N)CO)CSSC[C@@H](C(=O)N[C@@H](CC(N)=O)C(=O)N[C@@H](CO)C(=O)N[C@@H](Cc2ccccc2)C(=O)N[C@@H](CCCNC(=N)N)C(=O)N[C@@H](Cc2ccc(O)cc2)C(=O)O)NC(=O)CNC(=O)[C@H](CC(C)C)NC(=O)CNC(=O)[C@H](CO)NC(=O)[C@H](CCC(N)=O)NC(=O)[C@H](C)NC(=O)CNC1=O` as the molecule, how does the Activity [1] read?
A: Its Activity is “Active”.

Q: For `CC(=O)Nc1ccc(Nc2ncnc(N[C@@H](CC(C)C)C(=O)O)n2)cc1`, which t1/2 [2] is on record?
A: Its t1/2 is > 1 h.

Q: And the Kd [3]?
A: The Kd was 220 µM.

Q: What about the t1/2 [4] of the same molecule?
A: Its t1/2 is 3.613 h.

Q: And the EC50 [5]?
A: Its EC50 is 6.2 µM.

Q: What about the IC50 (Cytochrome P450 2C8) of the same molecule?
A: The IC50 was > 50 µM.

Q: And the IC50 (Cytochrome P450 2C19)?
A: The IC50 was > 50 µM.

Q: And the CLH [6]?
A: Its CLH is < 6.4 µL/min.

Q: What about the Papp [7] of the same molecule?
A: Its Papp is < 0.001 10^-6 cm/s.

Q: And the EC50 [8]?
A: The EC50 was 22.2 µM.

Q: What about the IC50 (Cytochrome P450 2C9) of the same molecule?
A: Its IC50 is > 50 µM.

Q: And the solubility [9]?
A: Its solubility is > 71.68 mg/mL.

Q: And the PPB [10]?
A: The PPB was 85.4%.

Q: What about the IC50 (Cytochrome P450 3A4 [11]) of the same molecule?
A: The IC50 was > 50 µM.

Q: What about the IC50 (Cytochrome P450 3A4 [12]) of the same molecule?
A: The IC50 was > 50 µM.

Q: What about the IC50 (Cytochrome P450 1A2) of the same molecule?
A: The IC50 was > 50 µM.
